According to paper PMC6810698 (European journal of nuclear medicine and molecular imaging, 2019):
Like-named read-outs stand apart in the source and are kept apart here.

What was measured:
SV2A [1] = molecular target: T1, SV2A (Macaca mulatta, UniProt H9EQH8); format: in vivo, rhesus monkeys (Macaca mulatta); settings: for Regional distribution volume (VT): 1TC model; for Regional non-displaceable binding potential (BPND): baseline scans (n = 4), reference region centrum semiovale
Method in brief: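 Fasted rhesus monkeys were immobilised with ketamine (10 mg/kg im) and maintained on isoflurane (1.5–2.5% in oxygen). Radiotracer was infused iv over 3 min after a transmission scan, and dynamic list-mode data were collected for 120 min. MR-defined ROIs gave time–activity curves. VT came from a 1TC model with metabolite-corrected arterial plasma input, and BPND from VT with centrum semiovale as reference.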

SV2A [2] = molecular target: T1, SV2A; assay: SV2A occupancy from occupancy plot; format: in vivo, rhesus monkeys (Macaca mulatta); settings: 0.15 mg/kg UCB-J, 10 min before 5-[^18F]UCB-J injection
Method in brief: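 Baseline and blocking PET scans were run with iv radiotracer and arterial input. Regional VT came from 1TC kinetic modelling. Occupancy was derived from an occupancy plot of baseline regional VT against the baseline-minus-blocking VT difference.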

SV2A [3] = molecular target: T1, SV2A; settings: same dose of UCB-J (0.15 mg/kg), measured with [^11C]UCB-J; cited from earlier work
human SV2A protein = settings: cited from earlier work
[4] = Plasma metabolite analysis; format: in vivo, rhesus monkeys (Macaca mulatta); settings: 30 min after injection; rhesus monkey arterial plasma; n = 4
[5] = Radiotracer free fraction; format: in vitro ADME, rhesus monkeys (Macaca mulatta); settings: ultrafiltration; rhesus monkey plasma; n = 4
Method in brief: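 Plasma ultrafiltration was used. fP was taken as filtrate radioactivity concentration divided by total plasma activity, measured in triplicate per scan.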

[6] = baseline scan, centrum semiovale
[7] = baseline scan, cingulate cortex
[8] = baseline scan, nucleus accumbens
[9] = baseline scan, occipital cortex

T1 sequence (H9EQH8 1-742): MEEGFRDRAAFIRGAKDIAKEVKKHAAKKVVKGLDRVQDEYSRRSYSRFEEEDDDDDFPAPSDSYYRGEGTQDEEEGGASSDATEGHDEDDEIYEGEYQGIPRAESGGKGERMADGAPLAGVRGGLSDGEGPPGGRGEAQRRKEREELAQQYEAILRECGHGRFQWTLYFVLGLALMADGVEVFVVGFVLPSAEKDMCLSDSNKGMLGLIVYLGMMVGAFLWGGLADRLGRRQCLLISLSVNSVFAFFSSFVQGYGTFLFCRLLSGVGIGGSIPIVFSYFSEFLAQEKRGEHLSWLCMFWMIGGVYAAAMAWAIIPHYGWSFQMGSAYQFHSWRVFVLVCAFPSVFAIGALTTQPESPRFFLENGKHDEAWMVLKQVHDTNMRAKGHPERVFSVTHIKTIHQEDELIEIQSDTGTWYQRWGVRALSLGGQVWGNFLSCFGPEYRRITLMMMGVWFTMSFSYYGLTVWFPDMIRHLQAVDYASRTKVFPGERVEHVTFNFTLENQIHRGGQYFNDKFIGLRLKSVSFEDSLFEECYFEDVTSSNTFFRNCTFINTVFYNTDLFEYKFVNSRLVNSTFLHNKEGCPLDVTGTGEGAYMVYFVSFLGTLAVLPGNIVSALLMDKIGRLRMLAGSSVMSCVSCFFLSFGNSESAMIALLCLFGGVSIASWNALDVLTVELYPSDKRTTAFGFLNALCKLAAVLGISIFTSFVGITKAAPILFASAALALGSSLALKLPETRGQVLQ

Regional distribution volume (VT) (SV2A [1]; baseline scan, amygdala) | Regional distribution volume (VT) (SV2A [1]; baseline scan, brainstem) | Regional distribution volume (VT) (SV2A [1]; baseline scan, caudate) | Regional distribution volume (VT) (SV2A [1]; [6]) | Regional distribution volume (VT) (SV2A [1]; baseline scan, cerebellum) | Regional distribution volume (VT) (SV2A [1]; [7]) | Regional distribution volume (VT) (SV2A [1]; baseline scan, frontal cortex) | Regional distribution volume (VT) (SV2A [1]; baseline scan, globus pallidus) | Regional distribution volume (VT) (SV2A [1]; baseline scan, hippocampus) | Regional distribution volume (VT) (SV2A [1]; baseline scan, insula) | Regional distribution volume (VT) (SV2A [1]; [8]) | Regional distribution volume (VT) (SV2A [1]; [9]) | Regional distribution volume (VT) (SV2A [1]; baseline scan, pons) | Regional distribution volume (VT) (SV2A [1]; baseline scan, putamen) | Regional distribution volume (VT) (SV2A [1]; baseline scan, temporal cortex) | Regional distribution volume (VT) (SV2A [1]; baseline scan, thalamus) | SMILES | pIC50, binding affinity to human SV2A protein (human SV2A protein) | also measured
5.0 mL/cm^−3 | 5.7 mL/cm^−3 | 6.6 mL/cm^−3 | 6.9 mL/cm^−3 | 5.7 mL/cm^−3 | 7.2 mL/cm^−3 | 7.2 mL/cm^−3 | 6.3 mL/cm^−3 | 5.7 mL/cm^−3 | 6.8 mL/cm^−3 | 6.3 mL/cm^−3 | 6.6 mL/cm^−3 | 6.1 mL/cm^−3 | 6.6 mL/cm^−3 | 6.5 mL/cm^−3 | 6.3 mL/cm^−3 | Cc1cnccc1CN1C[C@H](c2cc(F)c(F)c([18F])c2)CC1=O [(S)-5-[^18F]3, 4-(3,4-Difluoro-5-(fluoro-^18F)phenyl)-1-((3-methylpyridin-4-yl)methyl)pyrrolidin-2-one] |  | specific binding in brain (SV2A [1]; baseline scan, n = 1): lack of specific binding
 |  |  |  |  |  |  |  |  |  |  |  |  |  |  |  | Cc1cnccc1CN1C[C@@H](c2cc(F)c(F)c(F)c2)CC1=O [UCB-J] | 8.2 | SV2A occupancy by UCB-J (SV2A [2]): 73%; SV2A occupancy by UCB-J (SV2A [3]): 87%
 |  |  |  |  |  |  |  |  |  |  |  |  |  |  |  | CC[C@@H](C(N)=O)N1CCCC1=O [levetiracetam] |  | displacement of [^18F]UCB-J binding (SV2A [1]; levetiracetam 30 mg/kg i.v. at 90 min after radiotracer administration, 180-min scan with 5-[^18F]UCB-J): rapid reduction in radiotracer binding
 |  |  |  |  |  |  |  |  |  |  |  |  |  |  |  | Cc1cnccc1CN1C[C@H](c2cc(F)c(F)c(F)c2)CC1=O [(S)-enantiomer] | 7.1 | 
24.1 ± 2.2 mL/cm^−3 | 20.1 ± 2.8 mL/cm^−3 | 40.3 ± 6.1 mL/cm^−3 | 11.1 ± 1.6 mL/cm^−3 | 30.5 ± 3.5 mL/cm^−3 | 47.3 ± 7.5 mL/cm^−3 | 48.9 ± 7.4 mL/cm^−3 | 24.5 ± 3.1 mL/cm^−3 | 31.3 ± 2.3 mL/cm^−3 | 47.7 ± 7.5 mL/cm^−3 | 45.7 ± 6.2 mL/cm^−3 | 45.1 ± 6.9 mL/cm^−3 | 19.8 ± 2.7 mL/cm^−3 | 40.1 ± 6.8 mL/cm^−3 | 42.8 ± 6.7 mL/cm^−3 | 36.2 ± 5.2 mL/cm^−3 | [11CH3]c1cnccc1CN1C[C@@H](c2cc(F)c(F)c(F)c2)CC1=O [[^11C]UCB-J] |  | Regional non-displaceable binding potential (BPND) (SV2A [1]; amygdala): 1.2 ± 0.4; Regional non-displaceable binding potential (BPND) (SV2A [1]; brainstem): 0.8 ± 0.2; Regional non-displaceable binding potential (BPND) (SV2A [1]; caudate): 2.7 ± 0.7; Regional non-displaceable binding potential (BPND) (SV2A [1]; cerebellum): 1.8 ± 0.3; Regional non-displaceable binding potential (BPND) (SV2A [1]; cingulate cortex): 3.3 ± 0.9; Regional non-displaceable binding potential (BPND) (SV2A [1]; frontal cortex): 3.5 ± 0.9; Regional non-displaceable binding potential (BPND) (SV2A [1]; globus pallidus): 1.2 ± 0.2; Regional non-displaceable binding potential (BPND) (SV2A [1]; hippocampus): 1.9 ± 0.3; Regional non-displaceable binding potential (BPND) (SV2A [1]; insula): 3.3 ± 0.8; Regional non-displaceable binding potential (BPND) (SV2A [1]; nucleus accumbens): 3.2 ± 0.7; Regional non-displaceable binding potential (BPND) (SV2A [1]; occipital cortex): 3.1 ± 0.7; Regional non-displaceable binding potential (BPND) (SV2A [1]; pons): 0.8 ± 0.2; Regional non-displaceable binding potential (BPND) (SV2A [1]; putamen): 2.6 ± 0.5; Regional non-displaceable binding potential (BPND) (SV2A [1]; temporal cortex): 2.9 ± 0.6; Regional non-displaceable binding potential (BPND) (SV2A [1]; thalamus): 2.3 ± 0.7; BPND values in all brain regions (SV2A [1]; baseline scans, all brain regions): > 0.75; intact parent radiotracer in plasma (parent fraction) [4]: 47 ± 12%; plasma free fraction (fp) [5]: 43 ± 5%
